Laboratory results from paper PMC2874112 (Bioconjugate chemistry, 2010).

Experiments:
MCF-7 cells = assay: Proliferation study; format: cell-based; conditions: tamoxifen-sensitive MCF7 cells, 1 nM estradiol, 7 days, MTT
How it was run: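 MCF-7 cells were maintained in phenol red free DMEM F-12 HAM with glutamine, penicillin/streptomycin and 10% FBS at 37 °C under 5% CO2. […] Cell number was read by MTT. Two experiments were run, each in triplicate.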

[1] = molecular target: T1, ER alpha levels in MCF7 cells (Homo sapiens, UniProt P03372); assay: Receptor stability study; format: cell-based; conditions: 24 hours, 10 nM estradiol, 100 nM fulvestrant, 10 μM OHT-6C-BODIPY
T1 sequence (P03372 1-595): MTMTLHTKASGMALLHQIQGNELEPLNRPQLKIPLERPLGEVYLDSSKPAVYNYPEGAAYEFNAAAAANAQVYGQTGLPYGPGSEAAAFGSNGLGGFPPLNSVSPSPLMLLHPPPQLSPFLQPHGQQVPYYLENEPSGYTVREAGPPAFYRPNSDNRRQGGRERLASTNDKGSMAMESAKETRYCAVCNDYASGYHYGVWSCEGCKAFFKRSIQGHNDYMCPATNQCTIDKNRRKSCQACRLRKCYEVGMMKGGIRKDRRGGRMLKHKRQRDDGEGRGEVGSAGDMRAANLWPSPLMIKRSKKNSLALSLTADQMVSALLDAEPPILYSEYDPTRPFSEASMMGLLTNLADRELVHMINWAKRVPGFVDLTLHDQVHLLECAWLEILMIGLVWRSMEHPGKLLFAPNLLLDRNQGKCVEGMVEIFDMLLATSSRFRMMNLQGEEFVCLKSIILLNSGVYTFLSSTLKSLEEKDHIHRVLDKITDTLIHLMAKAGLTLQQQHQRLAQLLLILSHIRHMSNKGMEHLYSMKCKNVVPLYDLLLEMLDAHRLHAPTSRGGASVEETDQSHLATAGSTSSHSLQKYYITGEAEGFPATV

| Effect on cellular ER alpha levels [1] | SMILES | Effect on estradiol-induced growth (MCF-7 cells) |
| --- | --- | --- |
| – | CC/C(=C(\c1ccc(O)cc1)c1ccc(OCCN(C)C)cc1)c1ccccc1 [OHT, 4-hydroxytamoxifen] | able to block estradiol-induced growth |
| marked receptor downregulation | C[C@]12CC[C@@H]3c4ccc(O)cc4C[C@@H](CCCCCCCCC[S+]([O-])CCCC(F)(F)C(F)(F)F)[C@H]3[C@@H]1CC[C@@H]2O (some centres unmarked) [fulvestrant] | – |
